Source: ChEMBL document CHEMBL4825683, “Synthesis and approbation of new neuroprotective chemicals of pyrrolyl- and indolylazine classes in a cell model of Alzheimer's disease” (Eur J Med Chem, 2021)
Activity calls are given as the source filed them. No cut-off for these calls is given here.

Columns and labels:
[1] = biological target: T1, Heat shock factor protein 1 (Homo sapiens) (UniProt Q00613); experiment: Activation of Hsf1 in human MSC-NEU cells assessed as induction of HSP70 accumulation at 1 uM incubated for 24 hrs by Western blotting analysis relative to control; format: cell-based; details: MSC-NEU cell, filed as activator
T1 sequence (whole entry): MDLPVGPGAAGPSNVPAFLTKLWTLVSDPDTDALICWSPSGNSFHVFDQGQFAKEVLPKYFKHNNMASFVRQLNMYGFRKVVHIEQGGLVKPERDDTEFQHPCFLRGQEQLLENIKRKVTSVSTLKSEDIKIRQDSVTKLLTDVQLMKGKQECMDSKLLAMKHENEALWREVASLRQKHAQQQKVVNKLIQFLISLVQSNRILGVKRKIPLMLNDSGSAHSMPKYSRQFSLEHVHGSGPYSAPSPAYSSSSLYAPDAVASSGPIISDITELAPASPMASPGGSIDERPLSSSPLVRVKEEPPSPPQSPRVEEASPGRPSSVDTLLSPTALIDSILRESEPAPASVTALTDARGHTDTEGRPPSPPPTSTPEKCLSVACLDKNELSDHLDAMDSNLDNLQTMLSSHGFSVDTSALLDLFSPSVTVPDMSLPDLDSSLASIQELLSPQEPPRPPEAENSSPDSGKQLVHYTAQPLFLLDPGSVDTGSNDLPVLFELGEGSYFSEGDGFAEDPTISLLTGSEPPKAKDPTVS
Method in brief: (§1)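 MSC-NEU cells: human dental-pulp mesenchymal stem cells (MSC-DP) grown in DMEM/F12 with 10% FBS, 100 units/mL penicillin and 0.1 mg/mL streptomycin at 37 °C, 5% CO2. They were then reprogrammed to a neuronal phenotype over 5 days in Neurobasal medium with B27 supplement, 3% FBS and the same antibiotics.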

[2] = biological target: T1, Heat shock factor protein 1 (Homo sapiens); experiment: Activation of Hsf1 in human MSC-NEU cells assessed as induction of HSP90 accumulation at 1 uM incubated for 24 hrs by Western blotting analysis relative to control; format: cell-based; details: MSC-NEU cell; for fold change (FC): filed as activator; method in brief: as §1
[3] = biological target: T1, Heat shock factor protein 1 (Homo sapiens); experiment: Activation of Hsf1 in human MSC-NEU cells assessed as increase in HSP70 substrate-binding chaperone activity at 1 uM incubated for 24 hrs by protein-protein interaction assay relative to control; format: cell-based; details: MSC-NEU cell, filed as activator; method in brief: as §1
[4] = Cytotoxicity against human MSC-NEU cells assessed as reduction in cell viability measured after 48 hrs by MTT assay; format: cell-based; details: read-out: LC50
Method in brief: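 Human dental pulp mesenchymal stem cells (MSC-DP) were grown in DMEM/F12 with 10% FBS, penicillin and streptomycin at 37 °C and 5% CO2. They were then reprogrammed to a neuronal phenotype (MSC-NEU) over 5 days in Neurobasal medium with B27 supplement, 3% FBS and antibiotics.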

[5] = Neuroprotective activity against amyloid beta (1 to 42)-stimulated human MSC-NEU cells assessed as increase in cell index incubated for 48 hrs by xCELLigence RTCA analysis; format: functional; method in brief: as §1
[6] = Inhibition of amyloid beta (1 to 42)-induced cellular senescence in human MSC-NEU cells assessed as reduction in beta-galactosidase activity at 1 uM measured after 48 hrs by X-Gal staining based analysis relative to control; format: functional, MSC-NEU cell; method in brief: as §1
[7] = Inhibition of amyloid beta(1 to 42)-induced apoptosis in human MSC-NEU cells assessed as reduction in caspase-3 activity at 1 uM measured after 24 hrs by fluorescence based analysis relative to control; format: functional, MSC-NEU cell; method in brief: as §1
[8] = Inhibition of amyloid beta(1 to 42)-induced apoptosis in human MSC-NEU cells at 1 uM measured after 24 hrs by AnnexinV-Alexafluor647/propidium iodide staining based flow cytomtery relative to control; format: functional, MSC-NEU cell; method in brief: as §1
[9] = biological target: T1, Heat shock factor protein 1 (Homo sapiens); experiment: Activation of Hsf1 in human HEK293 cells transfected with Hsp70.1pr-luc plasmid at 1 uM incubated for 24 hrs by luciferase reporter gene based luminescence assay; format: cell-based; details: filed as activator

O=c1[nH]c2ccccc2nc1-c1ccc(-c2ccccc2)[nH]1
fold change (FC) [1]: 1.6 | fold change (FC) [2]: 1.85 | fold change (FC) [3]: 1.3 | CC50 at 48 h [4]: 494 µM | Activity [5]: 10% | fold change (FC) [6]: 1.12 | fold change (FC) [7]: 2.12 | fold change (FC) [8]: 4.2 | Activity [9]: Active

Brc1ccc2[nH]cc(-c3ncnc4ccccc34)c2c1
fold change (FC) [1]: 1.9 | Activity [2]: inactive | fold change (FC) [3]: 1.3 | CC50 at 48 h [4]: 279 µM | Activity [5]: 10% | fold change (FC) [6]: 1.04 | fold change (FC) [7]: 2.51 | fold change (FC) [8]: 4.2 | Activity [9]: Active

Clc1nccc(-c2c[nH]c3ccc(Br)cc23)n1
fold change (FC) [1]: 2.7 | fold change (FC) [2]: 1.6 | fold change (FC) [3]: 1.3 | CC50 at 48 h [4]: 316 µM | Activity [5]: 10% | fold change (FC) [6]: 1.17 | fold change (FC) [7]: 2.04 | fold change (FC) [8]: 4.2 | Activity [9]: Active

C[n+]1c2ccccc2c(-c2c[nH]c3ccc(O)cc23)c2ccccc21.[I-]
fold change (FC) [1]: 2.2 | fold change (FC) [2]: 2.1 | fold change (FC) [3]: 1.3 | CC50 at 48 h [4]: > 1000 µM | Activity [5]: 10% | fold change (FC) [6]: 1.22 | fold change (FC) [7]: 2.24 | fold change (FC) [8]: 4.2 | Activity [9]: Active
